# The list is not random: actives were taken first. Their share in the collection is about 1.5%.
# MT1-MMP act inh = blockers of MT1-MMP proenzyme processing, primary screen, HT1080 RFP-PRO-GFP cells, GFP/RFP fluorescence; GFP/RFP ratio fluorescence, overnight; percent of plate control window, DMSO zero; Matrix metalloproteinase-14 (Homo sapiens), P50281; GFP/RFP ratio change, % at 20 µM; hit rate 0.061% among 360,000;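 active = GFP/RFP ratio change of at least 30% with cell ATP level not reduced by more than half and red fluorescence within 50% of control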
#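 Assay system: HT1080 RFP-PRO-GFP cells. Benchmarks: DMSO vehicle wells and RFP-L50D-GFP reporter cell wells. Times: overnight cell settling, then overnight compound exposure, 37 °C, 5% CO2. Compound: 20 µM single dose, 1% DMSO. Read-out basis: GFP/RFP fluorescence ratio.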
# CTSL1 counter = Fasciola hepatica cathepsin L1 inhibitors, primary screen, counter-screen for PFM18AAP inhibitor project, biochemical, QFRET, fluorogenic peptide substrate; recombinant F. hepatica cathepsin L1, Z-Leu-Arg-MCA fluorescence; inhibition, % at 5.96 µM; hit rate 0.49% among 300,000; AID 1906, 2009;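 active = inhibition above the mean of all tested compounds plus 3 SD, set per screening campaign, cut at about 17% in these data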;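 also: 0% = plate median of test compound wells and 100% = 1 µM Z-Phe-Ala-diazomethylketone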
# DAGLB inh = DAGLB lipase inhibitors, primary screen, biochemical, fluorescence, HTS. hit rate 0.059% among 340,000. HEK293T DAGLB membrane lysate, EnzChek fluorogenic substrate. AID 504411, 2011. inhibition, % at 5.17 µM; in the data active = inhibition above about 34%;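 also: 0% = enzyme with vehicle and 100% = wells lacking enzyme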
# NRP1-CendR mod = modulators of CendR peptide binding to NRP-1, primary screen, biochemical, fluorescence polarization, uHTS; FAM-RPARPAR peptide binding to NRP-1; inhibition, % at 25 µM; hit rate 0.85% among 360,000; AID 602438, 2012;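 active = inhibition or corrected inhibition above about 18%, plus a signal ratio from 0.5 to 1.5, limit read from the data, passing the limit was not always enough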
# UCH37 DUB inh = inhibitors of human UCH37 deubiquitinase, primary screen, biochemical, Ub-AMC cleavage, fluorescence; Ubiquitin carboxyl-terminal hydrolase isozyme L5 (Homo sapiens), Q9Y5K5; purified proteasome/UCH37; inhibition, % (no concentration beside the values); hit rate 0.33% among 330,000; AID 588478, 2011;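 active = mean inhibition over replicate wells above about 20%, limit read from the data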;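 also: 0% = compound-free wells with enzyme and 100% = wells lacking proteasome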
# Target sequence (Q9Y5K5 whole entry, looked up): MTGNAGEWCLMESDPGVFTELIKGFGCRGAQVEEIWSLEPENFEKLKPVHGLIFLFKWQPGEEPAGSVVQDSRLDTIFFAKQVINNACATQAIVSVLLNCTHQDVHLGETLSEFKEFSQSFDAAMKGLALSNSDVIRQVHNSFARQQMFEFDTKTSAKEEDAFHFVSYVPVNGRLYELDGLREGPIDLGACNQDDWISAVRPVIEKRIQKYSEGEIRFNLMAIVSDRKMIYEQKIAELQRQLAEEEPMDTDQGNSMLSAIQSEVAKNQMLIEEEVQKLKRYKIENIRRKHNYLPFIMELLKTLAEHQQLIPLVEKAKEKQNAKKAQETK
#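 Reagent: Ub-AMC substrate; assay system: Proteasome-associated human UCH37 deubiquitinase; controls: no-proteasome and no-compound wells; read-out: % inhibition of Ub-AMC cleavage fluorescence; timing: 30 min preincubation with enzyme, 25 min cleavage at room temperature; signal: AMC fluorescence from Ub-AMC cleavage, excitation 355 nm, emission 460 nm; buffer or medium: Tris-HCl pH 7.4 plus ovalbumin, ATP-MgCl2, DTT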
# Starred values were filed as active, the others as inactive; / = no result given.
SMILES,MT1-MMP act inh,CTSL1 counter,DAGLB inh,NRP1-CendR mod,UCH37 DUB inh
Cc1ccc(-c2nnn(CC(=O)N(CC(=O)NC3CCCC3)c3ccc(F)c(Cl)c3)n2)o1,13.3,-1.2,-1.3,-1.5,-3.5
CCc1cc(C(=O)O)c(NC(=O)/C=C/c2ccc(OC)c(OC)c2)s1,3.7,-0.1,3.2,0.4,24.3*
Cc1ccc(S(=O)(=O)NN=Cc2cc([N+](=O)[O-])ccc2O)cc1[N+](=O)[O-],/,/,/,/,2.7
C=CCn1c(-c2ccc(Cl)cc2)cnc1SC(C)C(N)=O (stereo not drawn),4.7,-1.3,1.1,19.4*,1.4
COCC1CCN(C(=O)C2CCC(=O)N(Cc3cccc(F)c3)C2)CC1 (stereo not drawn),-1.8,-2.4,-0.6,25.9*,3.7
Cc1ccc(C(=O)CSc2cc(C)nc(SCC(=O)c3ccccc3)n2)cc1,-4.8,4.9,-22.5,1.0,-2.3
COc1ccc(C=NNC(=O)c2ccc(C)cc2)cc1CN1CCN(c2ccc(F)cc2)CC1,/,/,/,/,3.1
N/C(CCS(=O)(=O)c1ccc(Cl)cc1)=N\OC(=O)c1ccc(Cl)cc1,1.9,17.4*,-3.3,0.0,3.1
CN(C)C(=O)C[n+]1ccc(/C=N/O)cc1,5.1,2.3,-1.9,-11.7,/
COc1cccc(C(=O)Nc2ncc3c(n2)CC(C)CC3=O)c1 (stereo not drawn),1.0,-0.8,3.0,-11.2,4.9
Fc1ccc(-n2nnc(-c3cccnc3)n2)cc1,-5.9,-1.2,-4.5,26.9*,1.9
COc1cccc(OCC(=O)NNC(=S)Nc2ccc(Cl)cc2Cl)c1,-2.9,-0.2,4.8,23.8*,0.8
CC[n+]1c(/C=C/c2ccc(N(C)C)cc2)ccc2ccccc21,74.3,-1.3,16.4,-41.6,23.4*
COc1ccc(C(=O)Nc2ncc3c(n2)CC(c2ccco2)CC3=O)cc1 (stereo not drawn),2.3,-0.1,2.1,35.7*,-4.2
COc1ccc(C=NNC(=O)c2cc(C)n(-c3ccccc3)c2C)cc1OC,/,/,/,/,8.9
CCOc1ccc(C=NNC(=O)C(C)N(c2ccc(OC)cc2)S(C)(=O)=O)cc1OCC (stereo not drawn),/,/,/,/,1.8
Cc1cc(C)cc(N(C(=O)CNC(=O)c2ccco2)C(C(=O)NC2CCCCC2)c2ccncc2)c1 (stereo not drawn),-0.6,1.2,-0.2,21.5*,4.1
CC(C)(C)OC(=O)[C@H](Cc1ccccc1)NC(=O)c1nc[nH]c1C(=O)N1CCNCC1,3.0,/,-0.4,34.2*,6.1
Cc1cccc(-n2c(C)cc(C=NNC(=O)c3cccs3)c2C)c1,/,/,/,/,-5.5
CCOC(=O)N1[C@@H]2C=C(C)[C@@H]2[C@@H]2[C@@H](C)C(=O)N21,0.1,17.8*,-3.1,13.2,2.3
CCOc1nc(-c2ccccc2)c2cc(C)ccc2n1,2.2,2.8,-5.1,20.2*,-129.7
O=S(=O)(NN=Cc1c(F)cccc1Cl)c1ccc(Cl)cc1,/,/,/,/,2.4
COc1cc(NC(C)CCCNC(C)C)c2ncccc2c1OC (stereo not drawn),-2.6,/,1.3,24.0*,/
COC(=O)Cc1ccc(NC(=S)NCC(C)C)cc1,8.3,1.1,-2.1,-4.3,3.2
COCCN1C(=O)N[C@@H](c2ccccc2)[C@@H](C(=O)OC)[C@H]1C,-1.6,-2.1,-1.6,3.4,21.5*
SMILES,MT1-MMP act inh,CTSL1 counter,DAGLB inh,NRP1-CendR mod,UCH37 DUB inh
O=C1Nc2ccccc2C12OCC1(CO2)COC2(OC1)C(=O)Nc1ccccc12 (stereo not drawn),-1.4,27.7*,1.9,8.8,-0.1
CC(C)c1ccc(C=NNC(=O)CCNC(=O)c2ccccc2)cc1,/,/,/,/,2.0
COc1ccc(CNC(=O)C2(CC3CC(c4ccccc4)=NO3)CCN(C(=O)C3(C)CC3)CC2)cc1 (stereo not drawn),0.9,3.6,2.6,11.3,-0.2
Cc1ccc(S(=O)(=O)c2nc(C)oc2NCc2ccccc2)cc1,/,34.8*,/,/,/
COc1cc(-c2nnc(SCC(=O)Nc3ccc(C(=O)O)cc3)o2)cc(OC)c1OC,-0.7,/,0.2,31.3*,-0.7
CC(=O)c1ccc(N2CCN(c3ncc(C(F)(F)F)cc3Cl)CC2)cc1,0.7,3.4,-7.2,-4.0,-0.8
CCOC(=O)[C@@H]1[C@H]2COc3ccccc3[C@@H]2N2C(=O)N(c3cccc(Cl)c3)C(=O)[C@]12C,-5.3,-0.3,-9.7,27.6*,0.0
CC[n+]1ccccc1/C=C/c1ccc(N(C)C)cc1,-85.4,/,-2.9,-143.6,20.8*
CC1(C)O[C@@H]2[C@H](O1)[C@@H](CO)O[C@H]2n1cnc2c(=O)[nH]cnc21,2.1,/,-0.5,25.7*,3.7
COc1ccc(C(=O)/C=C2/C(=O)Nc3ccccc32)cc1,-3.9,/,2.3,4.1,2.5
Oc1cc(Nc2ccccc2)cc2cccnc12,10.3,/,4.8,-4.5,3.7
C=CCN1C(=O)C(Cc2cccc(Cl)c2)SC1=NN=Cc1ccco1 (stereo not drawn),/,/,/,/,-2.1
C=CCNC(=S)NN=C1CCS(=O)(=O)c2ccccc21,/,/,/,/,5.8
C(=Cc1nc2ccccc2o1)c1ccc2c(c1)OCO2,-3.3,/,-8.5,26.4*,/
O=C(NCCN1CCOCC1)c1cc(-c2ccc(F)cc2)on1,3.9,1.0,3.7,37.9*,-1.8
COc1ccc(C=NNC(=O)c2ccc3c(c2)OCCO3)cc1[N+](=O)[O-],/,/,/,/,4.8
Cc1nn(C)cc1C=NNC(=O)c1ccc2c(c1)c(C)c(C)n2Cc1ccccc1,/,/,/,/,0.3
C/C(=N\NC(N)=S)C12CC3CC(CC(C3)C1)C2,-5.9,18.1*,2.5,13.1,/
O=[N+]([O-])c1ccc(N2CCCCC2)cc1,2.3,7.5,/,8.2,6.7
CN(C)c1ccc(C=NNc2nc(-c3ccccc3)cc(=O)[nH]2)cc1,/,/,/,/,1.2
CCOc1cc2c3c(c1)C(C)=CC(C)(C)N3C(=O)C2=O,-0.3,1.0,7.9,5.6,/
Cc1cccc2cc(-c3nc4c(C)cccn4c3NCc3ccco3)c(=O)[nH]c12,-5.8,7.5,4.1,12.3,24.7*
O=C(CNC(=O)C1COc2ccccc2O1)NN=Cc1ccc([N+](=O)[O-])cc1 (stereo not drawn),/,/,/,/,7.1
COc1ccc(C(=O)/C=C2/C(=O)Nc3ccccc32)cc1OC,-2.9,0.4,1.4,38.9*,/
Cn1nc([N+](=O)[O-])nc1Sc1nnc(-c2ccccc2)o1,13.2,63.4*,1.3,9.0,3.6
O=C(NN=Cc1sc(=O)[nH]c1-[n+]1ccccc1)c1ccccc1[O-],/,/,/,/,20.4*

# Compound activity: PubChem BioAssay, several laboratories
